Test results from ChEMBL document CHEMBL1124932, “Synthesis and antiviral activity of 9-alkoxypurines. 1. 9-(3-Hydroxypropoxy)- and 9-[3-hydroxymethyl)propoxy]purines” (J Med Chem, 1990).

How the values were obtained:
[1] = tested on: Mus musculus; assay: Concentration of BRL 44385 in blood was determined in female BALB/c mice at 60 min after dosing of […]; type: ADME, organism-based; conditions: in vivo, 1 h
Method in brief: (§1)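 Female Balb/c mice (20 g), fasted 18 h, given a single 0.2 mmol/kg oral gavage dose in 0.1 mL 1% (carboxymethyl)cellulose. Blood drawn by cardiac puncture with heparinised syringes at 15, 60 and 180 min. Equal volumes from three mice pooled per time point. Samples deproteinised with 16% trichloroacetic acid, neutralised with NaHCO3, mixed with 0.4 M NH4OAc (pH 6.0), and analysed by HPLC.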

[2] = tested on: Mus musculus; assay: Concentration of BRL 44385 in blood was determined in female BALB/c mice at 15 min a after of dosing of […]; type: ADME, organism-based; conditions: in vivo, 0.25 h; method in brief: as §1
[3] = tested on: Mus musculus; assay: Concentration of BRL 44385 in blood was determined in female BALB/c mice at 60 min a after of dosing of […]; type: ADME, organism-based; conditions: in vivo, 1 h; method in brief: as §1
[4] = tested on: MRC5; assay: Antiviral activity in plaque reduction assay was determined against varicella zoster virus (VZV) in MRC-5 cells.; type: functional, cell-based; conditions: Homo sapiens
[5] = tested on: MRC5; assay: Antiviral activity in plaque reduction assay was determined against herpes simplex virus type 2 (HSV-2) in MRC-5 cells.; type: functional, cell-based; conditions: Homo sapiens
Method in brief: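 HSV-2 at about 50 PFU infected onto MRC-5 monolayers. Compound at various concentrations, present throughout incubation. Stocks 10 mg/mL in Me2SO, diluted in culture medium. Plaques counted when clearly visible, usually 1 day.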

[6] = tested on: Vero; assay: Antiviral activity in plaque reduction assay was determined against herpes simplex virus type 1 (HSV-1) in Vero cells.; type: functional, cell-based; conditions: Chlorocebus sabaeus
Method in brief: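 Vero monolayers infected with about 50 PFU HSV-1. Compound at various concentrations, present throughout incubation. Stocks 10 mg/mL in Me2SO, diluted in culture medium. Plaques counted when clearly visible, usually 3 days.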

Compound	concentration [1] [µM]	concentration [2] [µM]	concentration [3] [µM]	IC50 [4] [µM]	IC50 [5] [µM]	IC50 [6] [µM]
Nc1ncc2ncn(OCC(COC(=O)c3ccccc3)COC(=O)c3ccccc3)c2n1	9	14	–	–	–	–
Nc1ncc2ncn(OCCCOC(=O)c3ccccc3)c2n1	–	46	4	–	–	–
CCOc1nc(N)nc2c1ncn2OCC(CO)CO	–	37	15	–	–	–
Nc1nc(O)c2ncn(OCC3COP(=O)(O)OC3)c2n1 (stereo not drawn)	–	–	–	186	180	180
CC(=O)OCCCOn1cnc2c(O)nc(N)nc21	–	3	5	45	4.1	16
COc1nc(N)nc2c1ncn2OCC(CO)CO	–	7	8	–	–	–
CCCCCC(=O)OCCCOn1cnc2c(O)nc(N)nc21	–	8	3	7.4	0.22	2.1
Nc1nc2c(ncn2COCCO)c(=O)[nH]1 [ACYCLOVIR]	–	–	–	–	2.5	6.7
CCCCCC(=O)OCCCOn1cnc2cnc(N)nc21	–	66	4	–	–	–
CC(=O)OCCCOn1cnc2cnc(N)nc21	–	45	3	–	–	–

The next lines start with results.

concentration [1] [µM]	concentration [2] [µM]	concentration [3] [µM]	Compound	IC50 [4] [µM]	IC50 [5] [µM]	IC50 [6] [µM]
–	43	3	Nc1ncc2ncn(OCCCO)c2n1	–	–	–
–	29	26	CC(C)Oc1nc(N)nc2c1ncn2OCC(CO)CO	–	–	–
–	53	10	CC(=O)OCC(COC(C)=O)COn1cnc2cnc(N)nc21	–	–	–
–	< 2	< 2	Nc1nc(N)c2ncn(OCC(CO)CO)c2n1	–	–	–
–	11	5	Nc1nc(Cl)c2ncn(OCC(CO)CO)c2n1	–	–	–
–	< 2	< 2	Nc1nc(O)c2ncn(OCCCOC(=O)c3ccccc3)c2n1	> 300	6.4	8.5
–	31	16	Nc1ncc2ncn(OCC(CO)CO)c2n1	–	–	–
–	8	5	Nc1nc(O)c2ncn(OCCCO)c2n1	4.4	0.71	2.1
–	49	12	CCC(=O)OCC(COC(=O)CC)COn1cnc2cnc(N)nc21	–	–	–
–	6	< 2	CCOc1nc(N)nc2c1ncn2OCCCO	–	–	–
–	2	2	Nc1nc(O)c2ncn(OCC(CO)CO)c2n1	11	5.9	5.9
